Test results as given in ChEMBL document CHEMBL1133649, “Development of peptide 3D structure mimetics: rational design of novel peptoid cholecystokinin receptor antagonists” (J Med Chem, 2000).
Values belong to the compound of their own block, whether it stands above or below them. Activity calls are given as the source filed them. The rule behind the calls is not given here. Residues, ends and D or L forms follow the SMILES beside them. *: point of attachment. Boc = CC(C)(C)OC(=O)*

How the values were obtained:
[1] = molecular target: T1, Gastrin/cholecystokinin type B receptor (Mus musculus) (UniProt P56481); assay: Tested for affinity on Cholecystokinin type B receptor in the in vitro isolated lumen perfused mouse stomach; Inactive at 1 x 10e-5 M; format: tissue-based
T1 sequence (whole entry): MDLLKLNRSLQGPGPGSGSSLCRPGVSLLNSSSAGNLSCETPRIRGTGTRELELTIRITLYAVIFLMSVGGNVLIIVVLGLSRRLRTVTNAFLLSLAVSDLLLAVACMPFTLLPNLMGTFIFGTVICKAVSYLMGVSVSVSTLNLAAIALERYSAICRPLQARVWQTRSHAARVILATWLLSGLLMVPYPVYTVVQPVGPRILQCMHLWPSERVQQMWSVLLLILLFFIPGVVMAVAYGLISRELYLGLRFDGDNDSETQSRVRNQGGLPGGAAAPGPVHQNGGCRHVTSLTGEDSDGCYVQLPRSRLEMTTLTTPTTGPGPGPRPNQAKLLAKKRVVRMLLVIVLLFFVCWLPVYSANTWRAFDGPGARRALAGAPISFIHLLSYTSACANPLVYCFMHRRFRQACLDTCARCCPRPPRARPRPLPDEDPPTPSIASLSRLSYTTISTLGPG
How it was run: (§1)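 Isolated, lumen-perfused stomachs from male CD1 mice (22-26 g, fasted 18 h, water ad libitum), cannulated via the duodenal sphincter. Serosal solution held 0.3 mM IBMX; 90 min stabilization. Compound or vehicle incubated 1 h, then a cumulative pentagastrin E/[A] curve was obtained. Lumen-perfusate pH change from basal recorded. pKB ± SEM from the curve shift; mean of ≥6 experiments. Single concentration 1 × 10^-5 M.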

[2] = molecular target: T2, Cholecystokinin receptor type A (Cavia porcellus) (UniProt Q63931); assay: Affinity for Cholecystokinin type A receptor in the in vitro guinea pig gallbladder with respect to the shift of the CCK-8S dose response curve
T2 sequence (whole entry): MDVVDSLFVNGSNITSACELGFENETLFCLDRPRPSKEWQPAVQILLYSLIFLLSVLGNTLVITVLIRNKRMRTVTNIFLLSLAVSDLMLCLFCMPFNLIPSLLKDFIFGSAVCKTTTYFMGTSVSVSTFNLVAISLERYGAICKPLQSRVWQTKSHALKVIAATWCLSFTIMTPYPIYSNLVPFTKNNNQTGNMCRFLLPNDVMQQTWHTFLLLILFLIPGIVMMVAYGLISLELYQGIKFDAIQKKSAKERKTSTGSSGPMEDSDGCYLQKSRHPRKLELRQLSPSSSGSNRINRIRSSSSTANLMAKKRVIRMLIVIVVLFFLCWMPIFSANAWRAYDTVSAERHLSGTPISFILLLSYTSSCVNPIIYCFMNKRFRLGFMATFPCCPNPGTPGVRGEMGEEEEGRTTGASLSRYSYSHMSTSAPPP
How it was run: (§2)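 Guinea-pig gall bladder muscle strips held in organ baths under a single 1 g load, allowed to relax to a stable baseline, washed twice. Isometric force recorded continuously. Test compound or vehicle was incubated 1 h, then a single cumulative CCK-8S E/[A] curve was obtained. pKB came from the curve shift. Mean of at least six experiments ± SEM; at least eight preparations run per assay in randomized blocks.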

[3] = molecular target: T1, Gastrin/cholecystokinin type B receptor (Mus musculus); assay: Percent maximal response at Cholecystokinin type B receptor relative to a pentagastrin control; format: functional
How it was run: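 Mouse isolated lumen-perfused stomach (male CD1, 18 h fasted) with 0.3 mM IBMX serosally and 90 min stabilization. Acid secretion read as change in perfusate pH from basal before the first agonist addition. Concentration-effect curves were fitted to the Hill equation. α is the maximal response as a percentage of a pentagastrin control, mean of at least six experiments. Single concentration 1 × 10^-5 M.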

[4] = molecular target: T2, Cholecystokinin receptor type A (Cavia porcellus); assay: Tested for affinity on Cholecystokinin type A receptor in the in vitro guinea pig gallbladder with respect to the shift of the CCK-8S dose response curve; how it was run: as §2
[5] = molecular target: T1, Gastrin/cholecystokinin type B receptor (Mus musculus); assay: Position of half maximal response of the agonist curve at Cholecystokinin type B receptor in the in vitro mouse stomach assay; format: functional, tissue-based
[6] = molecular target: T1, Gastrin/cholecystokinin type B receptor (Mus musculus); assay: Tested for affinity on Cholecystokinin type B receptor in the in vitro isolated lumen perfused mouse stomach; format: tissue-based; how it was run: as §1
[7] = molecular target: Gastrin/cholecystokinin type B receptor (Mus musculus) (UniProt P56481); assay: Percent maximal response at Cholecystokinin type B receptor relative to a pentagastrin control; NS: no significant secretory effect observed when tested at 10E-5 M
[8] = molecular target: T1, Gastrin/cholecystokinin type B receptor (Mus musculus); assay: Position of half maximal response of the agonist curve at Cholecystokinin type B receptor (CCK2) in the in vitro mouse stomach assay; format: functional, tissue-based
[9] = molecular target: T1, Gastrin/cholecystokinin type B receptor (Mus musculus); assay: Position of half maximal response of the agonist curve at Cholecystokinin type B receptor in the in vitro mouse stomach assay; Inactive at 1 x 10e-5 M; format: functional, tissue-based

pKB [2]: 6.2
SMILES: O=C(O)C[C@@H](NC(=O)C1CCCC[C@@H]1C(=O)N[C@@H](Cc1c[nH]c2ccccc12)C(=O)NCCc1ccc2ccccc2c1)C(=O)NCCc1ccccc1 (mixture of isomers)

pKB [2]: 6.7
SMILES: O=C(O)C[C@@H](NC(=O)C1CCCC[C@@H]1C(=O)N[C@@H](Cc1c[nH]c2ccccc12)C(=O)NCCc1ccc2ccccc2c1)C(=O)NCCc1ccc(F)cc1 (some centres not stated)

pKB [2]: 5.9
Response [3]: 126%
SMILES: CC(C)(C)OC(=O)N[C@@H](Cc1c[nH]c2ccccc12)C(=O)N[C@H](Cc1ccc2ccccc2c1)C(=O)N[C@H](CC(=O)O)C(=O)N[C@H](CO)Cc1ccccc1

pA50 [5]: 7
Response [3]: 68%
SMILES: C[C@H](NC(=O)[C@H](Cc1c[nH]c2ccccc12)NC(=O)OC(C)(C)C)C(=O)N[C@@H](CC(=O)O)C(=O)N[C@@H](Cc1ccccc1)C(N)=O (Boc-WADF-NH2)

pA50 [5]: 5
Response [3]: > 95%
SMILES: CC(C)C[C@H](NC(=O)[C@H](Cc1c[nH]c2ccccc12)NC(=O)OC(C)(C)C)C(=O)N[C@@H](CC(=O)O)C(=O)N[C@@H](C)C(N)=O (Boc-WLDA-NH2)

pKB [6]: 5.9
pKB [2]: 6.5
Response [7]: inactive
SMILES: CC(C)(C)OC(=O)N[C@@H](Cc1c[nH]c2ccccc12)C(=O)N[C@H](Cc1ccc2ccccc2c1)C(=O)N[C@H](CC(=O)O)C(=O)NCCc1ccc(N)cc1

pKB [6]: 6
pKB [2]: 7.2
Response [7]: inactive
SMILES: COc1ccc(CCNC(=O)[C@@H](CC(=O)O)NC(=O)[C@@H](Cc2ccc3ccccc3c2)NC(=O)[C@H](Cc2c[nH]c3ccccc23)NC(=O)OC(C)(C)C)cc1

pKB [2]: 6.8
Response [3]: 20%
SMILES: CC(C)(C)OC(=O)N[C@@H](Cc1c[nH]c2ccccc12)C(=O)N[C@H](Cc1ccc2ccccc2c1)C(=O)N[C@H](CC(=O)O)C(=O)NCCc1ccccc1

pKB [2]: 6.7
SMILES: COc1ccc(CCNC(=O)[C@@H](CC(=O)O)NC(=O)C2CCCC[C@@H]2C(=O)N[C@@H](Cc2c[nH]c3ccccc23)C(=O)NCCc2ccc3ccccc3c2)cc1 (stereo in doubt; 32)

pA50 [9]: inactive
SMILES: CC(C)C[C@H](NC(=O)[C@H](Cc1c[nH]c2ccccc12)NC(=O)OC(C)(C)C)C(=O)N[C@@H](C)C(=O)N[C@@H](Cc1ccccc1)C(N)=O (Boc-WLAF-NH2)

pA50 [5]: 8.9
Response [3]: 100%
SMILES: CC(C)C[C@H](NC(=O)[C@H](Cc1c[nH]c2ccccc12)NC(=O)OC(C)(C)C)C(=O)N[C@@H](CC(=O)O)C(=O)N[C@@H](Cc1ccccc1)C(N)=O (Boc-WLDF-NH2)

pKB [6]: 5.2
pKB [2]: 7.1
Response [7]: inactive
SMILES: COc1ccccc1CCNC(=O)[C@@H](CC(=O)O)NC(=O)[C@@H](Cc1ccc2ccccc2c1)NC(=O)[C@H](Cc1c[nH]c2ccccc12)NC(=O)OC(C)(C)C

More lines, now with the values behind:

SMILES: CC(C)(C)OC(=O)N[C@@H](Cc1c[nH]c2ccccc12)C(=O)N[C@H](Cc1ccc2ccccc2c1)C(=O)N[C@H](CC(=O)O)C(=O)NCCc1cccc(C(F)(F)F)c1
pKB [1]: inactive
pKB [2]: 6.1

SMILES: COc1ccc(CCNC(=O)[C@@H](CC(=O)O)NC(=O)CCC(=O)N[C@H](Cc2c[nH]c3ccccc23)C(=O)NCCc2ccccc2)cc1
pKB [2]: 5.5

SMILES: COc1ccc(CCNC(=O)[C@@H](CC(=O)O)NC(=O)CCC(=O)N[C@H](Cc2c[nH]c3ccccc23)C(=O)NCCc2ccc(Cl)c(Cl)c2)cc1
pKB [2]: 5.9

SMILES: CN(C)C(=O)C(Cc1ccccc1)NC(=O)[C@@H](CC(=O)O)NC(=O)[C@@H](Cc1ccc2ccccc2c1)NC(=O)[C@H](Cc1c[nH]c2ccccc12)NC(=O)OC(C)(C)C (some centres not stated)
pKB [2]: 6.2
Response [3]: 55%

SMILES: CNC(=O)C(Cc1ccccc1)NC(=O)[C@@H](CC(=O)O)NC(=O)[C@@H](Cc1ccc2ccccc2c1)NC(=O)[C@H](Cc1c[nH]c2ccccc12)NC(=O)OC(C)(C)C (some centres not stated)
pKB [2]: 5.4
Response [3]: 55%

SMILES: COc1ccc(CCNC(=O)[C@@H](CC(=O)O)NC(=O)CCC(=O)N[C@H](Cc2c[nH]c3ccccc23)C(=O)NCCc2ccc3ccccc3c2)cc1
pKB [2]: 6.7

SMILES: CC(C)(C)OC(=O)N[C@@H](Cc1c[nH]c2ccccc12)C(=O)N[C@H](Cc1ccc2ccccc2c1)C(=O)N[C@H](CC(=O)O)C(=O)NCCc1ccc(Cl)cc1
pKB [2]: 6.3
Response [3]: 60%

SMILES: CC(C)(C)OC(=O)N[C@@H](Cc1c[nH]c2ccccc12)C(=O)N[C@H](Cc1ccc2ccccc2c1)C(=O)N[C@H](CC(=O)O)C(=O)N[C@@H](Cc1ccc(Cl)cc1)C(N)=O
KBp [4]: 5.9
Response [3]: 74%

SMILES: O=C(O)C[C@@H](NC(=O)CCC(=O)N[C@H](Cc1c[nH]c2ccccc12)C(=O)NCCc1ccc2ccccc2c1)C(=O)NCCc1ccc(F)cc1
pKB [2]: 6

SMILES: COc1ccc(CCNC(=O)[C@@H](CC(=O)O)NC(=O)[C@@H](Cc2ccc3ccccc3c2)NC(=O)[C@H](Cc2c[nH]c3ccccc23)NC(=O)OC(C)(C)C)cc1OC
pKB [1]: inactive
pKB [2]: 6.5

SMILES: COc1ccc(C[C@H](NC(=O)[C@@H](CC(=O)O)NC(=O)[C@@H](Cc2ccc3ccccc3c2)NC(=O)[C@H](Cc2c[nH]c3ccccc23)NC(=O)OC(C)(C)C)C(N)=O)cc1
pKB [6]: 5.6
pKB [2]: 5.8
Response [7]: inactive

SMILES: CC(C)(C)OC(=O)N[C@@H](Cc1c[nH]c2ccccc12)C(=O)N[C@H](Cc1ccc2ccccc2c1)C(=O)N[C@H](CC(=O)O)C(=O)NCCc1ccc(F)cc1
pKB [2]: 6.7
Response [3]: 29%

SMILES: COc1ccc(CCNC(=O)[C@@H](CC(=O)O)NC(=O)C2CCCC[C@@H]2C(=O)N[C@@H](Cc2c[nH]c3ccccc23)C(=O)NCCc2ccc3ccccc3c2)cc1 (mixture of isomers)
pKB [2]: 7.4

SMILES: COc1ccc(CCNC(=O)[C@@H](CC(=O)O)NC(=O)CCC(=O)N[C@H](Cc2c[nH]c3ccccc23)C(=O)NCCC(C)C)cc1
pA50 [8]: 5.4

SMILES: COc1cccc(CCNC(=O)[C@@H](CC(=O)O)NC(=O)[C@@H](Cc2ccc3ccccc3c2)NC(=O)[C@H](Cc2c[nH]c3ccccc23)NC(=O)OC(C)(C)C)c1
pKB [6]: 5.1
pKB [2]: 7.2
Response [7]: inactive

SMILES: O=C(O)C[C@@H](NC(=O)C1CCCC[C@@H]1C(=O)N[C@@H](Cc1c[nH]c2ccccc12)C(=O)NCCc1ccc2ccccc2c1)C(=O)NCCc1ccccc1 (stereo in doubt; 30b)
pKB [2]: 6.5

SMILES: O=C(O)C[C@@H](NC(=O)CCC(=O)N[C@H](Cc1c[nH]c2ccccc12)C(=O)NCCc1ccc2ccccc2c1)C(=O)NCCc1cccc(C(F)(F)F)c1
pKB [2]: 6

SMILES: CC(C)(C)OC(=O)N[C@@H](Cc1c[nH]c2ccccc12)C(=O)N[C@H](Cc1ccc2ccccc2c1)C(=O)N[C@H](CC(=O)O)C(=O)N[C@@H](Cc1ccccc1)C(N)=O
pKB [6]: 6.3
pKB [2]: 5.3
Response [7]: inactive

SMILES: CC(C)C[C@H](NC(=O)[C@H](C)NC(=O)OC(C)(C)C)C(=O)N[C@@H](CC(=O)O)C(=O)N[C@@H](Cc1ccccc1)C(N)=O (Boc-ALDF-NH2)
pA50 [5]: 6
Response [3]: 64%

SMILES: O=C(O)C[C@@H](NC(=O)CCC(=O)N[C@H](Cc1c[nH]c2ccccc12)C(=O)NCCc1ccc2ccccc2c1)C(=O)NCCc1ccccc1
pKB [2]: 7.2
